According to paper PMC10582660 (Clinical and Translational Science, 2023):
“And” between values parts separate entries of the source, which are not always exact repeats. Equal values may be shown once. Read-outs that look alike come from different tables or passages of the source.

Assays:
OATP2B1 = target: T1, OATP2B1 (Homo sapiens, UniProt O94956); test: Raloxifene as a substrate for uptake transporters; assay type: in vitro ADME; conditions: raloxifene 1, 10 μM, 2, 20 min, two‐fold cutoff
T1 sequence (O94956 1-709): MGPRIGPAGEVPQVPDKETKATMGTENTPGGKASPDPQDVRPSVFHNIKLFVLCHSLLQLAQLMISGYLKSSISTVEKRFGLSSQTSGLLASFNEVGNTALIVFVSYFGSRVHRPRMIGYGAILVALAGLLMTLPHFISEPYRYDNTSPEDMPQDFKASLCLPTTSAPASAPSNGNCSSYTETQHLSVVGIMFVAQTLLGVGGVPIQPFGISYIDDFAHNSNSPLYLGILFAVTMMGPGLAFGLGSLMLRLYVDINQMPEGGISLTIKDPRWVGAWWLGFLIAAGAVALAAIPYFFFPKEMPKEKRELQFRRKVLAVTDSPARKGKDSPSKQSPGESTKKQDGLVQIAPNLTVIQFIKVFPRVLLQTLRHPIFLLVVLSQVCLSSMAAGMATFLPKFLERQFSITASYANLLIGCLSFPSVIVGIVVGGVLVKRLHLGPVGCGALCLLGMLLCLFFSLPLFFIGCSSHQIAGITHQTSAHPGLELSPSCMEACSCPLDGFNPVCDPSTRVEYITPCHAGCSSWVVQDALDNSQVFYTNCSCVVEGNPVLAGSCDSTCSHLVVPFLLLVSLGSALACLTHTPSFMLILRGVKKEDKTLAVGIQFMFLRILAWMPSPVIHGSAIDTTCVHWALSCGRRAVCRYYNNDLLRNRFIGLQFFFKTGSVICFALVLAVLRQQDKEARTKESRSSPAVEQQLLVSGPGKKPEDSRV
Outline: (§1)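 Uptake of test compound (1 and 10 μM, 2 and 20 min) measured in transporter-expressing HEK293 or MDCKII cells or inside-out membrane vesicles. Run with positive-control probe substrates and inhibitors, plus empty-vector or untransfected control cells. Fold-accumulation relative to control cells judged against a two-fold cutoff for substrate status.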

[1] = after oral administration; cited from earlier work
[2] = Follow-up exploratory clinical study: raloxifene stool recovery; assay type: in vivo, human; conditions: for Raloxifene dose recovery0–48h in stool, geometric mean (CV%): stool 0 to 48 h relative to dose
Outline: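 Stool collected within 48 h pre-dose and all movements 0–24 and 24–48 h post-dose (water vs acute green tea arms), held at −20°C. Blended with water (1:2.5 by weight), stored at −80°C. Methanol/0.1% formic acid extraction with internal standards. 1×, 10× and 100× dilutions dried, reconstituted, quantified by UHPLC–MS/MS (calibration 0.06–400 nM). Recovery 0–48 h expressed as % of administered dose.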

OCT1 = target: T2, OCT1 (Homo sapiens, UniProt O15245); test: Raloxifene as a substrate for uptake transporters; assay type: in vitro ADME; conditions: raloxifene 1, 10 μM, 2, 20 min, two‐fold cutoff
T2 sequence (O15245 1-554): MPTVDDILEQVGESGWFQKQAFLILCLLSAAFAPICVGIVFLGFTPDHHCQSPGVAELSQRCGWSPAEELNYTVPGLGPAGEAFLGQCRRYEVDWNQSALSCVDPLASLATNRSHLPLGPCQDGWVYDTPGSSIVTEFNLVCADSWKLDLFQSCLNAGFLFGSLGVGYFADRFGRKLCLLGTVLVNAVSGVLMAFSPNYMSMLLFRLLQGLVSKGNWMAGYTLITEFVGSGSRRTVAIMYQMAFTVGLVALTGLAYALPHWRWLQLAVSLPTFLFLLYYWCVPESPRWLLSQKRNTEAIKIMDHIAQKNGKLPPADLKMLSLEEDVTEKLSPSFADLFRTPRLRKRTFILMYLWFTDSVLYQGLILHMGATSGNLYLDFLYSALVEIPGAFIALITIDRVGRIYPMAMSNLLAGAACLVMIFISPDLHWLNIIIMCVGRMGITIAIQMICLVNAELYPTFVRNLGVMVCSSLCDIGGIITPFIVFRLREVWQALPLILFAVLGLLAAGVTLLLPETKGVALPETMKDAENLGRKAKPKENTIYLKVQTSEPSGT
Outline: as §1

[3] = assay type: in vivo, human
Outline: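 Open-label fixed-sequence crossover in 16 healthy adults (8 male, 8 female), arms ≥7 days apart, fasted from midnight. Oral 60 mg test compound tablet with 240 mL water at 50°C (baseline) or brewed green tea. Acute: tea (one bag, 240 mL water, 80°C, 3 min, cooled to 50°C) given with dose, then at 4 and 8 h. Chronic: tea three times daily for 4 days, then day 5 as acute.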

OATP1B1 = target: T3, OATP1B1 (Homo sapiens, UniProt Q9Y6L6); test: Raloxifene as a substrate for uptake transporters; assay type: in vitro ADME; conditions: raloxifene 1, 10 μM, 2, 20 min, two‐fold cutoff
T3 sequence (Q9Y6L6 1-691): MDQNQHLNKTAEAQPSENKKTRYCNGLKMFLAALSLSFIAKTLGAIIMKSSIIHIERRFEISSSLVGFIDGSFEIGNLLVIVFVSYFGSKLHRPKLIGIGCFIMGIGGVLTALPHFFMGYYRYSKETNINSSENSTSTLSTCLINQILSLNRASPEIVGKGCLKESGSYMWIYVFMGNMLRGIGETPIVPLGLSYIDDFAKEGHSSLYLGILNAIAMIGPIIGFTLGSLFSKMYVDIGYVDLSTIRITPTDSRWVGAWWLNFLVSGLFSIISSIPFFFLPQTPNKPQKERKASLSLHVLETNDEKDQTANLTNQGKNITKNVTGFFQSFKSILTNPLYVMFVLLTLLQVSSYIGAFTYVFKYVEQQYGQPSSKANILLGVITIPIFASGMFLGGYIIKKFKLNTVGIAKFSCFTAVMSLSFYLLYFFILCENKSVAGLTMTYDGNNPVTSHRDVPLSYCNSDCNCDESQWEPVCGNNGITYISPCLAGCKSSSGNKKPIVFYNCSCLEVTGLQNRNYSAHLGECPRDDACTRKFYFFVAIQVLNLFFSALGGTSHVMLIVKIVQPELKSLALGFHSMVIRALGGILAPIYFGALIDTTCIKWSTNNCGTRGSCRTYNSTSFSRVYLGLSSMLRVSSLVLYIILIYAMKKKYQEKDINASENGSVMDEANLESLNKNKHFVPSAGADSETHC
Outline: as §1

[4] = upon acute and chronic green tea administration

fold‐accumulation (OATP2B1): 0.82–1.00
Raloxifene dose recovery0–48h green tea/baseline ratio (90% CI) ([2]; acute green tea vs baseline): 1.05 (0.45–2.43)
Raloxifene dose recovery0–48h in stool, geometric mean (CV%) ([2]; acute green tea): 10.6 (103) %
Raloxifene dose recovery0–48h in stool, geometric mean (CV%) ([2]; baseline): 10.1 (115) %
fold‐accumulation (OCT1): 1.13–1.52
AUC0–48h green tea/baseline ratio (90% CI) ([3]; acute green tea vs baseline): 0.53 (0.43–0.64)
AUC0–96h green tea/baseline ratio (90% CI) ([3]; acute green tea vs baseline): 0.57 (0.46–0.70)
Cmax,1 green tea/baseline ratio (90% CI) ([3]; acute green tea vs baseline): 0.37 (0.28–0.50)
t 1/2 green tea/baseline ratio (90% CI) ([3]; acute green tea vs baseline): 0.95 (0.81–1.12)
AUC0–96h green tea/baseline ratio (90% CI) ([3]; acute green tea vs baseline, listed as raloxifene): 0.57
geometric mean green tea/baseline raloxifene AUC0–96h ratio ([3]; after both acute and chronic administration): ~ 0.60
half-life ([3]; both, human, plasma, oral, geometric mean terminal half‐life, unchanged upon acute and chronic green tea administration): ~24 h
Tmax ([3]; both, human, plasma, oral, median t max,1, unchanged upon acute and chronic green tea administration): ~2 h
AUC0–48h green tea/baseline ratio (90% CI) ([3]; chronic green tea vs baseline): 0.56 (0.43–0.72)
AUC0–96h green tea/baseline ratio (90% CI) ([3]; chronic green tea vs baseline): 0.66 (0.54–0.81)
Cmax,1 green tea/baseline ratio (90% CI) ([3]; chronic green tea vs baseline): 0.39 (0.24–0.64)
t 1/2 green tea/baseline ratio (90% CI) ([3]; chronic green tea vs baseline): 0.89 (0.75–1.04)
AUC0–96h green tea/baseline ratio (90% CI) ([3]; chronic green tea vs baseline, listed as raloxifene): 0.66
magnitude of the decrease in raloxifene AUC with green tea ([3]; main study): ~ 40%
AUC0–48h ratio [3, 4]: 0.53–0.56
Cmax,1 ratio [3, 4]: 0.37–0.39
fold‐accumulation (OATP1B1): 1.04–1.19
Structure (SMILES): O=C(c1ccc(OCCN2CCCCC2)cc1)c1c(-c2ccc(O)cc2)sc2cc(O)ccc12 [Raloxifene, raloxifene, reference compound]
oral bioavailability [1]: < 2%
Percentage change in raloxifene stool recovery ([2]; baseline to acute green tea, individual participants): −70% and 440% and −80% and 300% and 10% and −14%
Raloxifene stool recovery ([2]; baseline, individual participants no. 8, 11, 12, 16, 17, 18): 1.7% and 0.27% and 93.8% and 18.0% and 17.4% and 69.8%
tolerability ([3]; main study, 16 participants, no severe adverse events reported): well tolerated
